Assay results taken from ChEMBL document CHEMBL1123375, “Carbocyclic puromycin: synthesis and inhibition of protein biosynthesis” (1986).
In brackets after ≈: the same amount, converted by molar mass.

Tests used:
Rattus norvegicus [1] = species: Rattus norvegicus; assay: (§1) Kinetic constant was evaluated by using peptidyl transferase assay against Rat liver ribosome system
Method in brief: (§2)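 Ac-[3H]-L-Phe-tRNA (22 pmol) prebound 60 min at 37°C to rat liver ribosomes (4.0 A260 units) with poly(U), 1.6 mM GTP, FWR, 15 mM Mg(OAc)2, 100 mM Tris-HCl pH 7.5, 100 mM NH4Cl. Mixture added to puromycin compound, 37°C for varying times. Product extracted into ethyl acetate and counted. Km and Vmax by Wilkinson analysis.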

Escherichia coli [2] = assay: (§3) Kinetic constant was evaluated by using peptidyl transferase assay against Escherichia coli ribosome system; type: functional
Method in brief: (§4)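 Ac-[14C]-L-Phe-tRNA (21 pmol) prebound 8 min at 28°C to washed E. coli ribosomes (2.78 A260 units) with poly(U), 1.50 mM GTP, FWR, 20 mM Mg(OAc)2, 130 mM Tris-HCl pH 7.5, 130 mM NH4Cl. Reaction started with puromycin compound in water, run for timed intervals, then stopped with NaOH. Ethyl acetate-extracted product counted, blank-corrected. Km and Vmax by Wilkinson analysis, triplicates.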

Escherichia coli [3] = assay: Substrate efficiency was evaluated by using peptidyl transferase assay against Escherichia coli ribosome system; type: functional; method in brief: as §4
Rattus norvegicus [4] = species: Rattus norvegicus; assay: Substrate efficiency was evaluated by using peptidyl transferase assay against Rat liver ribosome system; type: functional; method in brief: as §2
Escherichia coli [5] = assay: Ratio of kinetic parameter Vmax to that of Km in Escherichia coli ribosome system; parameters: unit not given here; method in brief: as §4
Rattus norvegicus [6] = species: Rattus norvegicus; assay: Ratio of kinetic parameter Vmax to that of Km in Rat liver ribosome; parameters: unit not given here; method in brief: as §2
Escherichia coli [7] = assay: as §3; method in brief: as §4
[8] = Compound was evaluated for the cytotoxicity by using P-388 in vitro assay against P-388 mouse lymphoid leukemia cells in 4 mL of Fischer's medium with 10% horse serum.; type: functional; details: P388, read-out: ED50 (the source's name)
Method in brief: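 Twofold dilution series in duplicate tubes, each seeded with 4×10^5 cells, incubated 72 h at 37°C, stoppered and held at a 30° angle without agitation, rotated twice daily. Growth read by hemocytometer count, inoculum subtracted. Percent inhibition calculated against controls, ED50 derived from this.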

Rattus norvegicus [9] = species: Rattus norvegicus; assay: as §1; type: functional; method in brief: as §2
Rattus norvegicus [10] = species: Rattus norvegicus; assay: Substrate efficiency of the compound was evaluated by using peptidyl transferase assay against Rat liver ribosome system; type: functional; method in brief: as §2
Rattus norvegicus [11] = species: Rattus norvegicus; assay: Substrate efficiency was evaluated by using peptidyl transferase assay against Rat liver ribosome system.; type: functional; method in brief: as §2

Row | Vmax (Rattus norvegicus [1]) [c.p.m.] | Efficiency (Rattus norvegicus [4]) [%] | Ratio (Escherichia coli [5]) | Ratio (Rattus norvegicus [6]) | Vmax (Escherichia coli [7]) [c.p.m.] | Km (Rattus norvegicus [9]) [µM] | Efficiency (Rattus norvegicus [10]) [%] | Km (Rattus norvegicus [1]) [µM] | Efficiency (Rattus norvegicus [11]) [%] | Km (Escherichia coli [7]) [µM] | SMILES | Km (Escherichia coli [2]) [µM] | Efficiency (Escherichia coli [3]) [%] | EC50 [8] [µg/mL]
1 | 14200 | 100 | 10200 | 55700 | 1890 | 255 |  |  |  |  | COc1ccc(C[C@H](N)C(=O)N[C@H]2[C@@H](O)[C@H](n3cnc4c(N(C)C)ncnc43)O[C@@H]2CO)cc1 [PUROMYCIN] | 186 | 100 | 0.3 (≈ 0.636 µM)
2 | 14200 |  | 8220 | 23300 | 1890 |  | 42 | 610 |  |  | COc1ccc(CC(N)C(=O)N[C@H]2[C@@H](O)[C@H](n3cnc4c(N(C)C)ncnc43)O[C@@H]2C)cc1 (stereo partly specified) | 230 | 81 | 0.3 (≈ 0.659 µM)
3 | 871 |  | 3420 | 3160 | 644 |  |  | 276 | 5.7 | 188 | COc1ccc(CC(N)C(=O)N[C@@H]2CC[C@@H](n3cnc4c(N(C)C)ncnc43)[C@@H]2O)cc1 (stereo partly specified) |  | 34 | 0.8 (≈ 1.82 µM)
4 | 3720 | 22 | 4540 | 12400 | 850 |  |  | 300 |  |  | COc1ccc(CC(N)C(=O)N[C@@H]2[C@@H](CO)C[C@@H](n3cnc4c(N(C)C)ncnc43)[C@@H]2O)cc1 (stereo partly specified) | 187 | 45 | 0.3 (≈ 0.639 µM)
